High-throughput results deposited in PubChem by several laboratories.
SENP6 block: SENP6 protease inhibition; Recombinant SENP6 catalytic domain, aminoluciferin luminescence; inhibition, % at 10 µM; hit rate 1.8% among 330,000;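 active = inhibition above about 50% at the single tested dose, limit read from the data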
Target sequence (Q9GZR1 628-1112 limits assumed): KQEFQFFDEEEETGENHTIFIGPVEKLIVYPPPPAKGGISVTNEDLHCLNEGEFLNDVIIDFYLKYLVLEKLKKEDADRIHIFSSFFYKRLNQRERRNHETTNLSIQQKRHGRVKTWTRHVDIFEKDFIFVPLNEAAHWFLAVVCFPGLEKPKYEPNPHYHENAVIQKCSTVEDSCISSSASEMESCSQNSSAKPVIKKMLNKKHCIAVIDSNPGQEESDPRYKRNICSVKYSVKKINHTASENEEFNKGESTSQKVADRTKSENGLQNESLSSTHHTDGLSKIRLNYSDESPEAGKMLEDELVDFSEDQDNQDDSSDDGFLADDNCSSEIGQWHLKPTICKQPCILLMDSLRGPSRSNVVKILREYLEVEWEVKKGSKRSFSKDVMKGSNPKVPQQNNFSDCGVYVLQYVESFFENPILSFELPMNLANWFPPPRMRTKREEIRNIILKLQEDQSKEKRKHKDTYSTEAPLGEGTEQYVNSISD
SENP8 block-1: inhibitors of human SENP8 protease; Q96LD8; recombinant SENP8, Nedd8 substrate fluorescence; inhibition, % at 20 µM; hit rate 0.64% among 360,000; AID 602440; in the data active = inhibition mostly above about 40%, no sharp cut-off; inactive = mostly below about 27%
SENP7 inh: blocks the human protease SENP7; Q9BQF6; recombinant SENP7, Z-RLRGG-aminoluciferin luminescence, 40 min; inhibition, % at 5 µM; hit rate 1.5% among 330,000; AID 434973;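 active = inhibition above about 50% at the single test dose, limit read from the data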
SENP8 block-2: blocks the human protease SENP8. Q96LD8. purified SENP8, Z-RLRGG-aminoluciferin cleavage, luminescence. inhibition, % at 10 µM. hit rate 1.2% among 330,000. AID 2540; in the data active = inhibition above about 50%
HSP90 refold inh: HSP90 refolding inhibition in rabbit reticulocyte lysate; luciferase refolding luminescence, 3 h; inhibition, % at 5.6 µM; hit rate 0.91% among 290,000;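 active = inhibition above the screen-wide mean plus 3 SD, computed separately per campaign, cut at about 16% in these data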;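 note: inhibitors lower the luminescence because luciferase stays unfolded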
SENP1 inh: inhibitors of human SENP1 SUMO protease catalytic domain; recombinant SENP1 catalytic domain, CyPet-SUMO1-YPet FRET cleavage; inhibition, % at 10 µM; hit rate 0.21% among 360,000; AID 624204;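 active = inhibition at least 30% at 10 µM, raw YFP signal under a set limit, fluorescence ratio 0.5 to 1.5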
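material = recombinant human SENP1 catalytic domain, His6-tagged | quantity = 20 pM enzyme | reagent = 25 nM SUMO1 FRET substrate | compound dosing = 10 µM single point, 0.5% DMSO | timing = 50 min enzyme reaction, room temperature, light-protected | detection = FRET, CFP and YFP emission | control set = no-enzyme low, enzyme-DMSO high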
SENP8 conf: confirmation of human SENP8 protease inhibitors | purified SENP8, Nedd8-AMC/pro-Nedd8 cleavage fluorescence, 30 min | hit rate 15% among 1,400 | inhibition, % at 25 µM | AID 624319 | shares compounds with SENP8 block-1; in the data active = inhibition mostly above about 39%, no sharp cut-off; inactive = mostly below about 34%
Each line names hits and unclear results; the compound was inactive in the other large screens (follow-up assays come after a bar, where shown). Hits are enriched below; roughly 2.9% of the tested compounds scored in any of these assays.

CC(C)n1c(CN(C)Cc2ccccc2)nc2c1c(=O)n(C)c(=O)n2C	none (no result: SENP8 block-1, SENP1 inh)
COc1cc2c(cc1OC)C(=O)N(C)CC2	SENP8 block-1 42 | SENP8 conf inactive
O=S(=O)(c1ccccc1)N1CCN(S(=O)(=O)c2ccccc2)C1	SENP8 block-1 41 | SENP8 conf inactive
CCOC(=O)C1ON2CCCCC2C1(O)C(F)(F)F (stereo not given)	none
CC1(C(=O)Nc2ccc3c(c2)OCCO3)CCN1Cc1ccc2ccccc2c1 (stereo not given)	SENP8 block-1 40 (no result: SENP6 block, SENP7 inh, SENP8 block-2, HSP90 refold inh) | SENP8 conf inactive
O=C(NCCN1CCOCC1)c1ccc([N+](=O)[O-])cc1[N+](=O)[O-]	SENP8 block-1 46.4 | SENP8 conf inactive
O=C(CN1C(=O)CSC1=O)N1CCc2ccccc2C1	SENP8 block-1 42 | SENP8 conf 63
COc1ccc(C2CC3(CC(C)(C)NC(SC)=N3)Oc3cc(O)cc(C)c32)cc1 (stereo not given)	SENP8 block-1 44 | SENP8 conf inactive
COc1cccc(OC)c1C(=O)NC(=S)N1CCCCC1c1cccnc1 (stereo not given)	SENP8 block-1 52 | SENP8 conf inactive
COc1ccc(OC)c(S(=O)(=O)N2CCC(C(=O)N3CCc4ccccc4C3)CC2)c1	SENP8 block-1 44 | SENP8 conf inactive
COc1ccc2c(Cl)c(-c3nnc4n3CCCCC4)sc2c1	SENP8 block-1 48 | SENP8 conf inactive
CCCCN1C2=C(C(=O)CC(C)(C)C2)C(c2ccccc2)C2=C1c1ccccc1C2=O (stereo not given)	SENP8 block-1 54 | SENP8 conf inactive
CN(C)/C=C/C=C1C(=O)CCCC1=O	SENP8 block-1 49 | SENP8 conf inactive
COc1ccc(/C=N\Nc2ccc([N+](=O)[O-])cc2[N+](=O)[O-])c(C(=O)O)c1OC	SENP8 block-1 48 | SENP8 conf inactive
O=C(CCCCn1c(=O)c2ccccc2n(Cc2ccccc2F)c1=O)NC1CCN(Cc2ccccc2)CC1	SENP8 block-1 40 | SENP8 conf inactive
CCOc1cc(-n2cnnn2)c(OCC)cc1NC(=O)c1cnccn1	none (no result: HSP90 refold inh)
Cc1c(C(=O)Nc2ccccc2)cnn1-c1ccccc1	none (no result: HSP90 refold inh)
CCCc1cc(=O)[nH]c(SCC(=O)Nc2ncc(S(=O)(=O)c3ccc([N+](=O)[O-])cc3)s2)n1	SENP8 block-1 47.4 | SENP8 conf inactive
O=[N+]([O-])c1ccc(N2CCCCC2)cc1NCCOc1ccccc1	SENP8 block-1 40.5 | SENP8 conf inactive
C[C@H]1CN([C@@H](C)CO)C(=O)CCCn2nncc2CO[C@@H]1CN(C)C(=O)c1ccc(N2CCN(C)CC2)cc1	SENP8 block-1 50 (no result: SENP6 block, SENP7 inh, SENP8 block-2, HSP90 refold inh) | SENP8 conf inactive
O=C(Oc1ccccc1[N+](=O)[O-])c1cccnc1	SENP8 block-1 46 | SENP8 conf inactive
Cc1c(C(=O)NCc2cccc([N+](=O)[O-])c2)sc(=O)n1Cc1ccccc1F	none (no result: SENP6 block, SENP7 inh, SENP8 block-2, HSP90 refold inh)
CCOC(=O)c1c2c3c(cccc3[nH]c1=O)C(=O)c1ccccc1-2	none
O=C(NC1C(=O)NNC1c1ccccc1)c1ccccc1 (stereo not given)	SENP8 block-1 55.1 | SENP8 conf inactive
CC(Sc1ccsc1[N+](=O)[O-])C(=O)NCCc1ccc(Cl)cc1 (stereo not given)	SENP8 block-1 42 | SENP8 conf inactive
CC(=O)Nc1ccccc1NC(=O)C/C(C)=N/NC(=O)c1ccc([N+](=O)[O-])c(Cl)c1	SENP8 block-1 40 | SENP8 conf inactive
CCNc1nc(NCC)nc(OCC(=O)O)n1	SENP8 block-1 45.9 | SENP8 conf inactive
O=S1(=O)CCN(C2CCCC2)CC1	none (no result: SENP6 block, SENP7 inh, SENP8 block-2, HSP90 refold inh)
NC(=O)N/N=C/C=C/c1ccc(F)cc1	SENP8 block-1 43 | SENP8 conf inactive
N=c1oc2ccc(Cl)cc2cc1C(=O)Nc1ccc(F)cc1	none
Cc1nc([N+](=O)[O-])c(Br)n1CC(=O)c1ccc(Cl)cc1	SENP8 block-1 42 | SENP8 conf inactive
O=[N+]([O-])c1ccc(/C=N/N=C/c2ccc([N+](=O)[O-])o2)o1	none (no result: SENP6 block, SENP7 inh, SENP8 block-2)
CC(Nc1ccc(Br)cc1)C(=O)N/N=C/c1ccccc1OCc1ccccc1 (stereo not given)	SENP8 block-1 46.5 | SENP8 conf inactive
O=C(NC1CCCCC1)C(c1ccco1)N(CCc1ccccc1)C(=O)C(F)(F)F (stereo not given)	SENP8 block-1 45 | SENP8 conf inactive
CCCNC(=O)CN1C(=O)COc2ccc(S(=O)(=O)N3CC(C)CC(C)C3)cc21 (stereo not given)	none
CC(C)[C@H](NC(=O)N1c2ccccc2NC(=O)[C@@H]1C(C)C)C(=O)N[C@@H](Cc1ccccc1)C(=O)O	SENP8 block-1 54 | SENP8 conf inactive
CCS(=O)(=O)N1CCN(c2ccc([N+](=O)[O-])c(NC(C)c3ccccc3)c2)CC1 (stereo not given)	SENP8 block-1 60 | SENP8 conf inactive
O=C1c2ccccc2-c2c1cccc2C(=O)N(CCO)CCO	none
CC1=C(/C=N/Nc2ccc([N+](=O)[O-])cc2[N+](=O)[O-])C(C)(C)CCC1	SENP8 block-1 46 | SENP8 conf inactive
COc1ccc(C(=O)C(/C=N/O)=N/Nc2ccc(F)cc2)cc1	none
S=C(NCCC1=CCCCC1)NCc1ccco1	none
Cc1cc(C)nc(N(C#N)Cc2ccccc2Cl)n1	none
CCOc1ccc(N(CC(=O)Nc2ccc(C)c(C)c2)S(C)(=O)=O)cc1	none
CCOc1ccc(NC(=O)Nc2cccn(Cc3ccccc3)c2=O)cc1	none
O=C1Cc2ccccc2C(=O)N1Cc1cccc(Cl)c1	SENP8 block-1 102.6, HSP90 refold inh 16.2 (no result: SENP6 block, SENP7 inh, SENP8 block-2) | SENP8 conf 45.8
COCc1[nH][nH]c(=O)c1C=Nc1ccc(Cl)cc1	SENP8 block-1 48 | SENP8 conf inactive
O=C(/C(=C(\[O-])c1ccccc1)[n+]1ccc2ccccc2c1)c1ccc(Cl)cc1	SENP8 block-1 46 | SENP8 conf 62
COCCNC(=O)C1CCC(CNS(=O)(=O)c2ccccc2)CC1 (stereo not given)	none
Cc1cccc(NC(=O)CCC(=O)Nc2nnc(C(F)(F)F)s2)c1	none
O=S(=O)(Nc1nc2ccccc2[nH]1)c1ccc(Cl)cc1	none
COCCNC(=S)N/N=C/c1ccc([N+](=O)[O-])cc1	SENP8 block-1 43 | SENP8 conf inactive
Cc1ccc(NC(=S)NNC(=O)c2cn(C)nc2C)cc1	SENP8 block-1 43 | SENP8 conf inactive
